Measurements collected from several papers.
Protocols differ between the studies behind these lines.
Target: Phosphatidylinositol 4-kinase beta (PI4KB, Homo sapiens, UniProt Q9UBF8)

| Compound | assay | conditions | quantity | result |
| --- | --- | --- | --- | --- |
| Cn1cc(-c2cc(F)cc(N3CCn4c(cc5c4CCCC5)C3=O)c2CO)cc(Nc2ccc(N3CCN(C4COC4)CC3)cn2)c1=O | enzyme activity, inhibitor | 0.1 µM | inhibition | -3% |
| C#Cc1n[nH]c2c(-c3cn([C@@H](C)c4ccccc4)c(=O)[nH]c3=O)cc(F)cc12 | enzyme activity, inhibitor | 0.1 µM | inhibition | -2.5% |
| Nc1ncc(-c2nc(N3CCOCC3)nc(N3CCOCC3)n2)c(C(F)F)n1 | binding, competition with immobilised ligand | 10 µM | remaining binding | 75% |
| Cn1cc(-c2cccc(N3CCc4c(sc5c4CC(C)(C)C5)C3=O)c2CO)cc(Nc2ccncn2)c1=O | enzyme activity, inhibitor | 1 µM | inhibition | -4% |
| C#Cc1n[nH]c2c(-c3cn(C(C)c4ccccn4)c(=O)[nH]c3=O)cc(F)cc12 (centres unmarked) | enzyme activity, inhibitor | 1 µM | inhibition | -4.1% |
| Cc1nn(C)cc1-c1nc2c(N3CCN(Cc4ccc(Cl)cc4)CC3)c(Cl)cnc2[nH]1 | binding, competition with immobilised ligand | 1 µM | remaining binding | 100% |
| Cn1cncc1[C@](O)(COc1ccc(C#N)cc1-c1ccc(OC(F)(F)F)cc1)c1ccc(C#N)cc1 | cell-free assay, competition with immobilised ligand | 1 µM | remaining binding | 94% |
| COc1ncccc1-c1cnn2ccc(N3CCN(C(=O)OC(C)C)CC3)nc12 | binding, competition with immobilised ligand | 1 µM | remaining binding | 100% |
